Our source for the IC50 and inhibition values is ChEMBL document CHEMBL4152283, “Discovery of potent and novel smoothened antagonists via structure-based virtual screening and biological assays” (Eur J Med Chem, 2018).

In assay [1] the target is Protein smoothened (Mus musculus, UniProt P56726). The assay can be described thus: Antagonist activity at Smo receptor in mouse NIH/3T3 cells harboring GRE-Luc assessed as inhibition of SAG-induced Hh signaling pathway co-incubated with SAG measured after 48 hrs by luciferase reporter gene assay. In general terms: In a reporter assay the amount or activity of a reporter protein is the signal.
Protein smoothened (Mus musculus, UniProt P56726), sequence (P56726 whole entry): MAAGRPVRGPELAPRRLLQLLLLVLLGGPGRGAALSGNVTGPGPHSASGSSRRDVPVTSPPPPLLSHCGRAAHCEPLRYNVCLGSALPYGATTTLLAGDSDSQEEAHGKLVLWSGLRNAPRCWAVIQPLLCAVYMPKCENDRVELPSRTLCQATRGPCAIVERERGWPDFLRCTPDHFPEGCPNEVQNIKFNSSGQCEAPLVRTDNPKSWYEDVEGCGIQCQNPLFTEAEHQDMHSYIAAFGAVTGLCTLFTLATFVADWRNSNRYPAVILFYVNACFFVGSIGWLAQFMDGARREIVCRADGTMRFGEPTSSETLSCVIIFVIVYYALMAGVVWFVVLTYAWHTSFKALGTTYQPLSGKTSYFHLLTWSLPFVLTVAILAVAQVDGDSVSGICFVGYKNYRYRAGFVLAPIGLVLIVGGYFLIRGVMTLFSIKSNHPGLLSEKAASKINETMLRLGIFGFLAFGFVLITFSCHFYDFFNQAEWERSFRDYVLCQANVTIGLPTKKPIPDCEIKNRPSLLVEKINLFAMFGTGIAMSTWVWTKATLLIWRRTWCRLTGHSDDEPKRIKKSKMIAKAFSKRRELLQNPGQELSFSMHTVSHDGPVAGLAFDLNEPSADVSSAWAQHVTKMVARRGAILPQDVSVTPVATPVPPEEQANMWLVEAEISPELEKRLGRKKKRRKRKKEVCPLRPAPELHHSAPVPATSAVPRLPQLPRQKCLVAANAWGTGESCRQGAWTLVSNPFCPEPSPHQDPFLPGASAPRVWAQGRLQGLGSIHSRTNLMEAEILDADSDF

Assay [2] has as its target T1, Protein smoothened (Homo sapiens, UniProt Q99835). The assay can be described thus: Displacement of BODIPY-Cyclopamine from human HA-tagged Smo receptor expressed in human U2OS cells at 3 to 1000 nM by DAPI staining based fluorescence microscopic method. The format is cell-based. Put shortly: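 Puromycin-selected U2OS clone expressing HA-tagged human Smo, seeded 10,000 cells/well in 10% serum DMEM and cultured 48 h at 37 °C. Cells fixed in 4% PFA for 20 min, DAPI (5 µg/mL) for 10 min, PBS washes, then 2 h at room temperature with 100 nM BODIPY-cyclopamine plus serially diluted compound. PBST washes, automated high-content fluorescence imaging, data normalized to GDC-0449. Sigmoidal fit for IC50. Ki by Cheng-Prusoff using probe Kd 255 ± 57 nM.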

The target in assay [3] is T1, Protein smoothened. The assay can be described thus: Antagonist activity at Smo receptor (unknown origin). The format is functional.

pIC50: −log10 of the molar value. Active and inactive are the calls of the source. No cut-off for these calls is given here.

T1 sequence (Q99835 whole entry): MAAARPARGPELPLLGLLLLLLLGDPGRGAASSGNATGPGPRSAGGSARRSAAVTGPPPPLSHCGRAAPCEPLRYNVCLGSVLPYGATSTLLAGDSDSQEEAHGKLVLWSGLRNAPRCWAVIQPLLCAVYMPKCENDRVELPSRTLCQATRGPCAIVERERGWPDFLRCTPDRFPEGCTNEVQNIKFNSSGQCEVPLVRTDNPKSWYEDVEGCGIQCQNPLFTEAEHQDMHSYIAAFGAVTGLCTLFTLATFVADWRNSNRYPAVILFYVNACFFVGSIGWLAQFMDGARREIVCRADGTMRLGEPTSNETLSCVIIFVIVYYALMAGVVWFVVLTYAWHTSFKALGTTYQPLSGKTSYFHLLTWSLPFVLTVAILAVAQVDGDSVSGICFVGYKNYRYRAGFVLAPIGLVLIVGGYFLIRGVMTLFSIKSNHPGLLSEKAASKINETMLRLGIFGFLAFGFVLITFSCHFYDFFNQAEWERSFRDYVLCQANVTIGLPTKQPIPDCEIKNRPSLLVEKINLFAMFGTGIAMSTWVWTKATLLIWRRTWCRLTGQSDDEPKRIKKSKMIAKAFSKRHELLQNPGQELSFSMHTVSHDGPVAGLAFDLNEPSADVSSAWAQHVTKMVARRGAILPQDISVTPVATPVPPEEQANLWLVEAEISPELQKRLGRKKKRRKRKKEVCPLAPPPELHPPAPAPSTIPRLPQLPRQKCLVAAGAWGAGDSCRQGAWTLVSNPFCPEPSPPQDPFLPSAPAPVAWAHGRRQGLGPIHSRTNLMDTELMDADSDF

With `Cc1ccc(-c2cc3c(N4CCC(C(=O)NC(C)c5ccccc5)CC4)nccn3n2)cc1C` (stereo not given), the pIC50 – broadly, the IC50 on a negative log10 scale, so that one unit is a factor of ten – on Protein smoothened [1] is 5.34.
The same measure, in the same setting: the same measure for `Cc1ccc(NCc2cccn2-c2nnc(N3CCC(C(=O)NC4CCCC4)CC3)s2)cc1`: 6.28.
The same measure, in the same setting: the same measure for `COc1ccc(-n2nc(C(=O)NCC(=O)Nc3nc4ccccc4s3)c3ccccc3c2=O)cc1`: below 5.00; for `O=C(CSc1nnc(CNC(=O)c2cccs2)n1-c1ccccc1)Nc1nc2ccccc2s1`: below 5.00; for `CC1Cc2ccccc2N1C(=O)c1ccc(=O)n(CCC(=O)N2CCN(c3ccccc3)CC2)n1` (stereo not given): 5.52.
Regarding `CCNC(=O)C1CCN(c2nnc(-n3cccc3CNc3ccc(C)cc3)s2)CC1`, the pIC50 on Protein smoothened [1] is 5.28.
Same read-out and setting: the value for `COc1ccc2[nH]cc(CCNC(=O)c3ccccc3NC(=O)c3nsc4ccccc34)c2c1` was below 5.00; that for `Cc1c(C(=O)NC2CCCCC2)sc2ncn(CC(=O)Nc3cccc(C(F)(F)F)c3)c(=O)c12` was below 5.00.
`O=C1CC(NC2CCN(c3ccc(C(F)(F)F)cn3)CC2)C(=O)N1c1ccc(F)cc1` (stereo not given): the pIC50 at Protein smoothened [1] is below 5.00.
The same measure, in the same setting: the value for `Cc1ccc(NCc2cccn2-c2nnc(N3CCC(C(=O)NC4CCCCC4)CC3)s2)cc1` was 6.18.
On the same count and under the same terms, the value for `O=C(Nc1ccc(N2CCN(Cc3ccccc3O)CC2)nc1)c1ccccc1C(F)(F)F` was 5.62.
Same read-out and setting: the value for `Cc1ccc(NCc2cccn2-c2nnc(N3CCC(C(=O)N4CCC(O)C4)CC3)s2)cc1` (stereo not given) was 5.12; that for `Cc1cccc(CNC(=O)Cc2cccc(N(Cc3ccccc3)C(=O)c3ccc(C#N)cc3)c2)c1` was below 5.00; that for `COc1cccc2c1OC1(C)CC2NC(=O)N1c1cccc(C(=O)N2CCN(c3ccccc3F)CC2)c1` (stereo not given) was below 5.00.
For `Cc1ccc(NCc2cccn2-c2nnc(N3CCC(C(=O)NCC4CC4)CC3)s2)cc1`, on Protein smoothened [1], the pIC50 is 5.77.
On the same count and under the same terms, the same measure for `Cc1ccc(NCc2cccn2-c2nnc(N3CCC(C(=O)NC4CCCCC4C)CC3)s2)nc1` (stereo not given): 7.24; for `COc1cc(F)ccc1S(=O)(=O)NCCNc1nc(-c2ccc(F)cc2)nc2ccccc12`: below 5.00.
In the case of `Cc1ccc(NCc2cccn2-c2nnc(N3CCC(C(=O)NCC(C)(C)O)CC3)s2)cc1`, the pIC50 at Protein smoothened [1] is 5.37.
Consider `Cc1ccc(NCc2cccn2-c2nnc(N3CCC(C(=O)NC4CC4)CC3)s2)cc1`, for which the pIC50 on Protein smoothened [1] is 5.38.
In the case of `CN(C(=O)Cn1c(=O)n(CCCC(=O)NCc2ccccc2)c(=O)c2sccc21)c1ccccc1`, the negative logarithm of the IC50 (pIC50) at Protein smoothened [1] is below 5.00.
Take `CC(C)c1ccc(NC(=O)c2cc(S(=O)(=O)N3CCN(c4ccccc4F)CC3)ccc2F)cc1`: on Protein smoothened [1], the pIC50 is below 5.00.
The same measure, in the same setting: the value for `CC1CCN(C(C)CNC(=O)c2ccc3c(c2)NC(=O)C(CS(=O)(=O)Cc2ccc(F)cc2Cl)N3)CC1` (stereo not given) was below 5.00.
Still for that read-out and setting: the same measure for `O=C(Nc1cccc(N2CCCN(Cc3ccc(F)c(F)c3)C2=O)c1)OCc1ccccc1`: 5.92.
Consider `Cc1ccc(NCc2cccn2-c2nnc(N3CCC(C(=O)NC4CCCCC4C)CC3)s2)cc1` (stereo not given), for which the pIC50 on Protein smoothened [1] is 7.33. The inhibition result at Protein smoothened [2] is “Active”.
Turning to `Cc1ccc(NCc2cccn2-c2nnc(N3CCC(C(=O)NCC(C)C)CC3)s2)cc1`, the pIC50 on Protein smoothened [1] is 5.96.
Turning to `CCn1cc(C(=O)O)c(=O)c2cc(F)c(N3CCN(C(=S)NC(=O)Cc4ccc(Cl)cc4)CC3)cc21`, the pIC50 at Protein smoothened [1] is below 5.00.
For the molecule `COc1ccc(Cl)cc1NC(=O)c1ccc(-n2nc(OCc3cccc(F)c3)ccc2=O)cc1`, the pIC50 on Protein smoothened [1] was below 5.00.
For the molecule `COc1cc(C(=O)NC(=N)Nc2cccc(NC(=O)c3ccc(-c4ccccc4)cc3)c2)cc(OC)c1OC`, the pIC50 at Protein smoothened [3] was 8.00.
As for `Cc1ccc(NCc2cccn2-c2nnc(N3CCC(C(=O)NC4CCCCC4C)CC3)s2)cn1` (stereo not given), the negative-log IC50 (pIC50) on Protein smoothened [1] was 6.62.
Take `Cc1oc(-c2cccc(Cl)c2)nc1CN1CCC(C(=O)NC2CCCc3ccccc32)CC1` (stereo not given): the pIC50 at Protein smoothened [1] was 6.02.
For `Cc1ccc(NC(=O)CSc2nc3ccc(NC(=O)c4ccccc4Cl)cc3s2)cc1Cl`, the pIC50 on Protein smoothened [1] is below 5.00.
For `Cc1ccc(NCc2cccn2-c2nnc(N3CCC(C(=O)NC(C)C)CC3)s2)cc1`, at Protein smoothened [1], the pIC50 was 5.92.
On the same count and under the same terms, the value for `Cc1ccc(NCc2cccn2-c2nnc(N3CCC(C(=O)N4CCCC4)CC3)s2)cc1` was 5.37; that for `CCC(Sc1nnc2c(=O)n(-c3ccc(C)c(C)c3)ccn12)C(=O)Nc1ccccc1C` (stereo not given) was below 5.00.
